Data set [1] concerns K562. The data set can be described thus: Growth inhibition of human K562 cells expressing p210Bcr/Abl after 96 hrs by trypan blue exclusion assay. In kind it is functional, cell-based. To be noted: K562, 96 h. The essentials: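 K562 cells were kept in RPMI with 10% FBS and penicillin–streptomycin at 37 °C under 5% CO2. Cells were seeded at 1 × 10^5 cells/mL with a range of compound concentrations, using DMSO as the negative control. After 96 h, viability was counted by Trypan blue exclusion and expressed as percent of DMSO control to derive GI50.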

Data set [2] relates to DU-145. The data set can be described thus: Growth inhibition of human DU145 cells after 96 hrs by trypan blue exclusion assay. In kind it is functional. To be noted: DU-145, 96 h.
The target in data set [3] is T1, Bcr/Abl fusion protein (Homo sapiens, UniProt P00519). The data set can be described thus: Inhibition of BCR/ABL p210 autophosphorylation in human K562 cells after 2 hrs by Western blot analysis. In kind it is cell-based. A general note: In western blotting, separated proteins are transferred to a membrane and probed.
T1 sequence (P00519 whole entry, the tested form may be a part): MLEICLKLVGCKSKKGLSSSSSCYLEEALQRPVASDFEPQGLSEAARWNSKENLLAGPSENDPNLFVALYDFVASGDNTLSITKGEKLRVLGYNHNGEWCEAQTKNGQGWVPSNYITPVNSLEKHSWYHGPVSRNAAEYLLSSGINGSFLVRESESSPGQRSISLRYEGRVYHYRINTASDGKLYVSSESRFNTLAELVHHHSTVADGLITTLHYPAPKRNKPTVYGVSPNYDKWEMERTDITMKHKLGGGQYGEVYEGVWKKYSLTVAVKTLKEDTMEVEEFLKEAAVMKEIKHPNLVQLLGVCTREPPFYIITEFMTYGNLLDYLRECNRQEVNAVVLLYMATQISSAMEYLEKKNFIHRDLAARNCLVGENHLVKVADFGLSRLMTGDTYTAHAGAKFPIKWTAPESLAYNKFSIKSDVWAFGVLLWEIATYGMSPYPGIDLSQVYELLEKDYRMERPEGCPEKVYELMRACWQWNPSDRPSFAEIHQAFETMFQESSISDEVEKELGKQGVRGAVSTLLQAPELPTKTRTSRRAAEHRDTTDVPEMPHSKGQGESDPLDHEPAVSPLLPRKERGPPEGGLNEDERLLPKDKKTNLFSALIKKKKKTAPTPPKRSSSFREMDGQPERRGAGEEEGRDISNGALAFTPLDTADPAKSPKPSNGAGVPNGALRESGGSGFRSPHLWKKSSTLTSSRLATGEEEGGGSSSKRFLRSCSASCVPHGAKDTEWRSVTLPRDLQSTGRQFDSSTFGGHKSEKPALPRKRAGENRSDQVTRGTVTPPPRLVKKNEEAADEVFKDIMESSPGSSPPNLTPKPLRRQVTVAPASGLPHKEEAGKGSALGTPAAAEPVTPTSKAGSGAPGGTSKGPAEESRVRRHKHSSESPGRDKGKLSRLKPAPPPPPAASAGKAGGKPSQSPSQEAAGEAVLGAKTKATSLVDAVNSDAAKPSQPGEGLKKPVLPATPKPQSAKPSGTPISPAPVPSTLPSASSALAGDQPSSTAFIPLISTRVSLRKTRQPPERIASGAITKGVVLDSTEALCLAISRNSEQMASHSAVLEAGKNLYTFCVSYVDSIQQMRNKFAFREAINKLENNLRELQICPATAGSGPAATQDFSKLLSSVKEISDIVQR
T1 sequence (P11274 whole entry, further chain, the tested form may be a part): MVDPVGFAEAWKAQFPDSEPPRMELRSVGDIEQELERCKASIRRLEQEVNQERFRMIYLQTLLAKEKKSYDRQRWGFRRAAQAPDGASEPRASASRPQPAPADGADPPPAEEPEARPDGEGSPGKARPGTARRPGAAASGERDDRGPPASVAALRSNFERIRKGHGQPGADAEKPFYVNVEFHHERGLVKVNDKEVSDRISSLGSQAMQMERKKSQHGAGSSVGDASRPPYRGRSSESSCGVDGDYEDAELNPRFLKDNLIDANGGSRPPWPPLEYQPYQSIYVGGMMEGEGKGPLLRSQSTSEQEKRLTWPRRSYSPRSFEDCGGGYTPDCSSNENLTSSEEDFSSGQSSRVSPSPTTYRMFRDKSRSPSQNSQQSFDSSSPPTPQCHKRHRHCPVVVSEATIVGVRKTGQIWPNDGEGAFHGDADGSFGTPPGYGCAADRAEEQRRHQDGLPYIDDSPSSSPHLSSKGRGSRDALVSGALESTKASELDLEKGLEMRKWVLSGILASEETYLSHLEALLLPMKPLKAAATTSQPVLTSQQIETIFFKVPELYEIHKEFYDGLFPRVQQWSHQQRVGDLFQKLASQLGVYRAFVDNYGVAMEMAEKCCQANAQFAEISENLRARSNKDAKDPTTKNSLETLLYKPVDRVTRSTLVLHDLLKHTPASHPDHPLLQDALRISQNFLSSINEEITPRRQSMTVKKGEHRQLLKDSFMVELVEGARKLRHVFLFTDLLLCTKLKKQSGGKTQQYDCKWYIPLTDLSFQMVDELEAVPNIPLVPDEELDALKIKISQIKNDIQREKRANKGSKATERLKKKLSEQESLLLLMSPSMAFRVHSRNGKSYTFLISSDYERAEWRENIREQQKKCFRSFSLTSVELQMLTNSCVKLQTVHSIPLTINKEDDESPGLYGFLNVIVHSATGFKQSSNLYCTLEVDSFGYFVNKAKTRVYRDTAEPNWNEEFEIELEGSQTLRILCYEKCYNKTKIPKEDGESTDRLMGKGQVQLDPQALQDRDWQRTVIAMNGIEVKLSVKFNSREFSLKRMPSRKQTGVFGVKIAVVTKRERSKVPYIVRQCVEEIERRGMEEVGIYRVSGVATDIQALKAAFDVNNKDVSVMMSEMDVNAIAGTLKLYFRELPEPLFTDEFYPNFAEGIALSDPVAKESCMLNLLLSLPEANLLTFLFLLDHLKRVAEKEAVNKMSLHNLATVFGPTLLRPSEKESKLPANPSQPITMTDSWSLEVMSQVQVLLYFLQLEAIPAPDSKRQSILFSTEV
Data set [4] in a line: Aqueous solubility of the compound. In kind it is physicochemical. To be noted: buffer.
Data set [5] addresses Bcr/Abl fusion protein (Homo sapiens) (UniProt P00519+P11274). The data set can be described thus: Inhibition of BCR/ABL p210 autophosphorylation in human K562 cells at 0.2 to 10 uM after 2 hrs by Western blot analysis. In kind it is cell-based. The essentials: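 Exponentially growing K562 cells were treated for 2 h with rising compound concentrations, diluted from 10 mM DMSO stocks via 1000× DMSO working stocks, or with DMSO vehicle. Lysates were run on 10% SDS–PAGE. Blots were probed sequentially for phospho-BCR-ABL and total BCR-ABL, detected with infrared-dye secondaries, and quantified by densitometry. The phospho signal was normalized to total, with % inhibition relative to vehicle.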

Data set [6] in a line: Aqueous solubility of the compound.
Data set [7] deals with T1, Bcr/Abl fusion protein. The data set can be described thus: Inhibition of Bcr-Abl after 20 mins by autoradiography. In kind it is protein assay. The essentials:
(§1)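 Kinase reactions were started by adding 1 µg recombinant substrate with unlabelled and 32P-labelled ATP. They ran 20 min at 30 °C and were stopped with 2× Laemmli buffer, then boiled 2 min and resolved on 12% SDS–PAGE. Substrate phosphorylation bands on autoradiograms were quantified by densitometry and plotted against log drug concentration. IC50 came from sigmoidal variable-slope nonlinear regression.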

Data set [8] has as its target Tyrosine-protein kinase Lyn (Homo sapiens, UniProt P07948). In words: Inhibition of GST-tagged recombinant LynB after 20 mins by autoradiography. The essentials:
as §1

Data set [9] has as its target Proto-oncogene tyrosine-protein kinase Src (Homo sapiens, UniProt P12931). In words: Inhibition of GST-tagged recombinant Src after 20 mins by autoradiography. In a few lines: as §1
Data set [10] deals with Receptor tyrosine-protein kinase erbB-2 (Homo sapiens, UniProt P04626). In words: Inhibition of ErbB2 by immunoprecipitation assay.
Chain of Receptor tyrosine-protein kinase erbB-2 (P04626 whole entry): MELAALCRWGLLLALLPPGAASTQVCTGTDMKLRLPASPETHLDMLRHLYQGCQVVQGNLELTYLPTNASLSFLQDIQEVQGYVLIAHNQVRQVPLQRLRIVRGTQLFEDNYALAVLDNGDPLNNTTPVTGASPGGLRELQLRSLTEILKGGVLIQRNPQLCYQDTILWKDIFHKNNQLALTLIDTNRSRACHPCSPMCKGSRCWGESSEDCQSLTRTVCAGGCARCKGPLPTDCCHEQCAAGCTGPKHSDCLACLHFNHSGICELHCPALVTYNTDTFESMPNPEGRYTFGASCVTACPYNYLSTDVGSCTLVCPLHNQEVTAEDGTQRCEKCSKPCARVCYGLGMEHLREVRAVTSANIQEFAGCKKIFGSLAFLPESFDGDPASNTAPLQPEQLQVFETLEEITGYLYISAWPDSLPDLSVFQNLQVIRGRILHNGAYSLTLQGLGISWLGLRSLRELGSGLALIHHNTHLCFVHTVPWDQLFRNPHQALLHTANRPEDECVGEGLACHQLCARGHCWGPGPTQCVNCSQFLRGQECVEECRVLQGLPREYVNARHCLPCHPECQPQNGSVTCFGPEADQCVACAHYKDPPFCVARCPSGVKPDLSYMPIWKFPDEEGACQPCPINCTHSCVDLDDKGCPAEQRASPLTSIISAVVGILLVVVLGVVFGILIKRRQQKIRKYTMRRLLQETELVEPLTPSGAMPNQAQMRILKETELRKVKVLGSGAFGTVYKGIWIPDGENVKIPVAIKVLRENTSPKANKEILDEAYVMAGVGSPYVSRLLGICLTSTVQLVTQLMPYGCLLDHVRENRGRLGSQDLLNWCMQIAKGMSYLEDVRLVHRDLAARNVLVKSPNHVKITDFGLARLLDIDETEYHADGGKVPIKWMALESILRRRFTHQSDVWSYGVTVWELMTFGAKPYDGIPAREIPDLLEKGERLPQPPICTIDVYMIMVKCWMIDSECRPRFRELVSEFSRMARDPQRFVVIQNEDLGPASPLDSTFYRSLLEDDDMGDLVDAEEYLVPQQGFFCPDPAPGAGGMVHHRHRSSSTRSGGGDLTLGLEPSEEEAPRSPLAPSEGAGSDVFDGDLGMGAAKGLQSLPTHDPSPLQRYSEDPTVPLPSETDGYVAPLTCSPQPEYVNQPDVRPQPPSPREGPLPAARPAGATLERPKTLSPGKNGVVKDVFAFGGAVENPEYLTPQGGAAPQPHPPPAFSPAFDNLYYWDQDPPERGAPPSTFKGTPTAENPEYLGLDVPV
The target of data set [11] is Epidermal growth factor receptor (Homo sapiens, UniProt P00533). The data set can be described thus: Inhibition of EGFR by immunoprecipitation assay.
Data set [12] deals with Serine/threonine-protein kinase PLK1 (Homo sapiens, UniProt P53350). The data set can be described thus: Inhibition of GST-tagged recombinant PLK1 after 20 mins by autoradiography. In a few lines: as §1
Data set [13] addresses Cyclin-dependent kinase 1 (Homo sapiens, UniProt P06493). In words: Inhibition of GST-tagged recombinant CDK1 after 20 mins by autoradiography. The essentials:
as §1

The source made the active and inactive calls. No cut-off for these calls is given here.

Broadly, the GI50 is the concentration giving 50% growth inhibition. Higher therefore signals lower sensitivity of the cells. One may read the IC50 as the concentration needed to halve the response being measured. Usually solubility stands for how much of the substance goes into solution per volume. High values mean a readily soluble substance, low ones a poorly soluble substance.

Chain of Bcr/Abl fusion protein (Homo sapiens) (P00519 whole entry, looked up, the tested form may be a part): as the sequence (P00519 whole entry, the tested form may be a part) above
Chain of Bcr/Abl fusion protein (Homo sapiens) (P11274 whole entry, looked up, the tested form may be a part): as the sequence (P11274 whole entry, further chain, the tested form may be a part) above
Chain of Proto-oncogene tyrosine-protein kinase Src (P12931 2-536 limits assumed): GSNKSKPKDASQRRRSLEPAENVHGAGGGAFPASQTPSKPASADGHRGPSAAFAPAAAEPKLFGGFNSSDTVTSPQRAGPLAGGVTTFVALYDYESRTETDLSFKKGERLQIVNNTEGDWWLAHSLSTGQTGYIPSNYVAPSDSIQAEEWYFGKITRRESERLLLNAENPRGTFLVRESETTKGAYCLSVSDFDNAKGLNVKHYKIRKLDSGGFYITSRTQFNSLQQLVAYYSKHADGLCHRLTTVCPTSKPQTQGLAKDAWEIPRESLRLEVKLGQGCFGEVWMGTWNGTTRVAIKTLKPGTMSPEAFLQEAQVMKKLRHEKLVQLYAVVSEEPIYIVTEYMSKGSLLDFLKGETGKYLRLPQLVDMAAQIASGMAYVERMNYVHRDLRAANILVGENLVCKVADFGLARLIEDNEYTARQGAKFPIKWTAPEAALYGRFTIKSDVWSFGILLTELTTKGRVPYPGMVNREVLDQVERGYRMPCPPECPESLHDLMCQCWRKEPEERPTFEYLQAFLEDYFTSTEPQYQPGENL
Chain of Cyclin-dependent kinase 1 (P06493 whole entry): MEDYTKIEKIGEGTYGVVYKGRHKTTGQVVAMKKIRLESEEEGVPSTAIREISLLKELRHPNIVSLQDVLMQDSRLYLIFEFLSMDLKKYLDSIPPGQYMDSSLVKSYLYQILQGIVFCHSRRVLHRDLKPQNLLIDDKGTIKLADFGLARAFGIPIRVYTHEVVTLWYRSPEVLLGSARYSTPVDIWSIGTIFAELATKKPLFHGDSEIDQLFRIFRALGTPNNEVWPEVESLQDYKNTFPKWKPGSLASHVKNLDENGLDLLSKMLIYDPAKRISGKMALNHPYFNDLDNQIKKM
Chain of Tyrosine-protein kinase Lyn (P07948 whole entry): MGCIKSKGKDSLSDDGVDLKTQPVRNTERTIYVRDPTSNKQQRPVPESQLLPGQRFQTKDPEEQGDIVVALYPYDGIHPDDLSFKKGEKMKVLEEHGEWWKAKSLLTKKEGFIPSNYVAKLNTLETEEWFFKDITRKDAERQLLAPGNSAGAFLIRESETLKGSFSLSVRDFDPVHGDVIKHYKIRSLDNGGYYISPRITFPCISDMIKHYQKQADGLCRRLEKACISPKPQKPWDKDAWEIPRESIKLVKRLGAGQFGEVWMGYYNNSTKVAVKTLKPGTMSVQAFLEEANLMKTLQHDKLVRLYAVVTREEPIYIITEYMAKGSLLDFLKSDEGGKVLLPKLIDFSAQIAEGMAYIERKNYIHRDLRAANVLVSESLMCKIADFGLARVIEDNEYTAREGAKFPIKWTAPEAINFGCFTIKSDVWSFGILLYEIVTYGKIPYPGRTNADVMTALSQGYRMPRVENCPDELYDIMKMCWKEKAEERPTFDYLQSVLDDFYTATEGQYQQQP

`CN1CCN(CCNC(=O)c2ccc(C(=O)/C(=C\c3ccc(F)c([N+](=O)[O-])c3)SCc3ccc(Br)cc3)cc2)CC1`: the GI50 in [1] and in data set [2] was 1000 nM each time. Besides, the IC50 in [1] and in data set [3] was 2500 nM throughout. The solubility in [4] and in data set [6] was above 10000 µg/mL throughout. Moreover, the inhibition entry in [5] was “Active”.

Take `O=C(O)c1ccc(C(=O)/C(=C\c2ccc(F)c([N+](=O)[O-])c2)SCc2ccc(Br)cc2)cc1`: the GI50 in [1] was below 1000 nM; in data set [2] it was 1000 nM. For the same compound, the IC50 in [1] was 300 nM; in [3], 500 nM; in data set [7], 750 nM; in [8], 17000 nM; in data set [9], 13200 nM; in data set [10], above 10000 nM. The IC50 in [11] was above 20000 nM; in data set [12] it was above 50000 nM; in data set [13], above 50000 nM. In data set [4], this compound gave a solubility below 1000 µg/mL. Moreover, in [5], the inhibition entry is “Active”.

(Values after ChEMBL document CHEMBL1240409, “Design, synthesis and evaluation of (E)-alpha-benzylthio chalcones as novel inhibitors of BCR-ABL kinase” (Bioorg Med Chem, 2010).)
